Experiment [1] has as its system Mycobacterium tuberculosis. The experiment is described as follows: Antitubercular activity against Mycobacterium tuberculosis H37Ra by alamar blue microplate assay. It is filed as functional. (Resazurin is reduced to fluorescent resorufin, in cell work by metabolically active cells.)
Experiment [2] deals with Plasmodium falciparum. As to the kind of experiment: Antimalarial activity against Plasmodium falciparum K1 by microculture radioisotope assay. It is filed as functional, organism-based. In outline:
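The P. falciparum K1 strain is multidrug-resistant and was kept in continuous culture. In vitro activity was measured by the microculture radioisotope technique.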

Experiment [3] relates to Candida albicans. The experiment is described as follows: Antifungal activity against Candida albicans ATCC 90028 by tetrazolium/formazan assay. The format is functional, organism-based.
In experiment [4] the test system is Candida albicans. As to the kind of experiment: Antifungal activity against Candida albicans ATCC 90028 at 50 ug/mL by tetrazolium/formazan assay. The format is functional, organism-based. In outline:
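Candida albicans ATCC 90028 tested with a tetrazolium/formazan assay. Compounds were run at 50 µg/mL. Amphotericin B served as the positive control and DMSO as the negative control.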

Experiment [5] deals with Plasmodium falciparum. As to the kind of experiment: Antimalarial activity against Plasmodium falciparum K1 at 10 ug/mL by microculture radioisotope assay. The format is functional, organism-based.

In brackets after ≈: the same amount, converted by molar mass. Activity calls are given as the source filed them. No cut-off for these calls is given here.

As usually defined, the MIC is the lowest concentration that inhibits growth of the organism. A higher MIC goes with a less susceptible organism. For orientation: IC50 means the point on the concentration scale where inhibition reaches its midpoint.

`NNC(=O)c1ccncc1` [ISONIAZID] registered an MIC in experiment [1] of 0.1 µg/mL (≈ 0.729 µM).

For `CC(=O)O/C1=C(\C)[C@@H](O)[C@H]2[C@@H](OC(=O)c3ccccc3)[C@@H](C)[C@H](O)[C@]2(OC(C)=O)[C@H](OC(C)=O)/C(C)=C/CC(C)(C)[C@@H](OC(C)=O)[C@H]1OC(C)=O`, the 50% inhibitory concentration (IC50) in the experiment on Plasmodium falciparum [2] came out at 6 µM. Also, the MIC in experiment [1] was 100 µg/mL (≈ 140 µM).

On to `C[C@@H]1[C@H](O)[C@@H](C)/C=C/C=C/C=C/C=C/C=C/C=C/C=C/[C@H](O[C@@H]2O[C@H](C)[C@@H](O)[C@H](N)[C@@H]2O)C[C@@H]2O[C@](O)(C[C@@H](O)C[C@@H](O)[C@H](O)CC[C@@H](O)C[C@@H](O)CC(=O)O[C@H]1C)C[C@H](O)[C@H]2C(=O)O` (stereo in doubt) [AMPHOTERICIN B], for which, in the experiment with Candida albicans [3], the midpoint of inhibition, the IC50, lay at 0.068 µg/mL (≈ 0.0736 µM).

On to `C[C@H]1[C@@H](O)O[C@@H]2O[C@@]3(C)CC[C@H]4[C@H](C)CC[C@@H]1[C@@]24OO3` [ARTENIMOL], for which the IC50 in the experiment with Plasmodium falciparum [2] turned out to be 0.0036 µM.

In the case of `CC(=O)O[C@H]1C[C@@H](OC(=O)c2ccccc2)/C(C)=C\[C@H]2[C@@H](OC(=O)c3ccccc3)[C@@H](C)[C@H](O)[C@]2(OC(C)=O)[C@H](O)[C@@](C)(O)/C=C/C1(C)C`, in the experiment with Plasmodium falciparum [2], the IC50 amounted to 5.9 µM. For the same compound, in experiment [1], the lowest concentration to inhibit growth (MIC) was 12.5 µg/mL (≈ 18.4 µM). Further, the result with Candida albicans [4] was inactive.

Turning to `CC(=O)O/C1=C(\C)[C@@H](O)[C@H]2[C@@H](OC(=O)c3ccccc3)[C@@H](C)[C@H](OC(C)=O)[C@]2(OC(C)=O)[C@H](OC(C)=O)/C(C)=C/CC(C)(C)[C@@H](OC(C)=O)[C@H]1OC(C)=O`, the IC50 in the experiment with Plasmodium falciparum [2] stood at 5.8 µM. Also, the MIC in experiment [1] amounted to 50 µg/mL (≈ 65.9 µM). Moreover, the outcome with Candida albicans [4] was inactive.

With `CC(=O)O[C@@H]1/C(C)=C/CC(C)(C)[C@@H](OC(C)=O)[C@@H](OC(C)=O)C(=O)/C(C)=C\[C@H]2[C@@H](OC(=O)c3ccccc3)[C@@H](C)[C@H](OC(C)=O)[C@]12OC(C)=O`, in the experiment on Plasmodium falciparum [2], half-maximal inhibition (IC50) was put at 4 µM. In experiment [1], this compound registered an MIC of 50 µg/mL (≈ 71.6 µM).

For the compound `NC[C@H]1O[C@H](O[C@H]2[C@H](O)[C@@H](O[C@H]3O[C@H](CO)[C@@H](O)[C@H](N)[C@H]3O)[C@H](N)C[C@@H]2N)[C@H](O)[C@@H](O)[C@@H]1O` [KANAMYCIN], in experiment [1], the MIC was found to be 2.5 µg/mL (≈ 5.16 µM).

`CC(=O)O[C@H]1C[C@@H](O)/C(C)=C\[C@H]2[C@@H](OC(=O)c3ccccc3)[C@@H](C)[C@H](O)[C@]2(OC(C)=O)[C@H](O)[C@@](C)(O)/C=C/C1(C)C`: the outcome with Plasmodium falciparum [5] and in the experiment with Candida albicans [4] was inactive. Further, the MIC in experiment [1] was 100 µg/mL (≈ 174 µM).

These data come from ChEMBL document CHEMBL1141288, “Antimalarial and antituberculous poly-O-acylated jatrophane diterpenoids from Pedilanthus tithymaloides” (J Nat Prod, 2007).
